Assay results taken from article PMC5774632 (Science translational medicine, 2017).

How the values were obtained:
[1] = after intraperitoneal injection; cited from earlier work
BM HSCs = experiment: H2B-GFP label dilution assay; assay type: in vivo, mouse
Method in brief: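 Adult homozygous H2B-GFP;M2-rtTA mice got 2 mg/ml doxycycline in drinking water for 6 weeks. Two weeks after withdrawal, vehicle or 150 mg/kg test compound was gavaged 12 h before vehicle or 150 mg/kg 5FU. BM was harvested 4 weeks after 5FU, and Lin−c-Kit+Sca-1+CD150+CD48− HSC H2B-GFP dilution was curve-fitted. PI = daughter cells per labelled HSC; log2(PI) = divisions. Mean ± SD, 3–6 mice, 3 experiments.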

human BM HSPCs = experiment: Human BM proliferation assay; assay type: in vivo; details: 192 mg/m^2, 24 hours after dose
Method in brief: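 Healthy volunteers in the 192 mg/m2 single-IV-dose cohort each gave one bone marrow aspirate: predose (n = 5), 24 h (n = 3) or 32 h (n = 4). Lineages were identified by flow cytometry with CD45, CD34, CD14, CD11b, CD71 and CD61. Cell cycle phase (G0/G1 vs S/G2/M) came from DRAQ5 DNA content.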

murine HSPCs = experiment: In vivo G1T28 dose response and pharmacodynamic assay; design: species or system mouse
Method in brief: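 Female C57BL/6 mice, 8–10 weeks old, got a single IP dose of 50 or 100 mg/kg test compound. EdU 10 mg/kg IP followed at 0.5 to 168 h, and BM and thymus were harvested 2 h later. Surface-stained cells were live/dead-labelled, fixed in 5% formalin, permeabilised with saponin and click-stained with Alexa Fluor 555 azide. DNA was stained with 2 μg/ml DAPI before flow cytometry. n = 3–6 mice/dose/time point.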

HSCs = experiment: Serial 5FU treatment and competitive BM reconstitution assay; assay type: in vivo, mouse; details: for long-term reconstitution of PB lineages by donor HSCs, primary transplantation: vs 5FU only
Method in brief: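 Donors were female CD45.1 mice given 4 rounds of PBS or 150 mg/kg 5FU at 3-week intervals; some got 150 mg/kg test compound by gavage (vehicle 50 mM citrate, pH 4.0) 30 min before each 5FU. Eight weeks after the last dose, 500,000 donor BM cells plus 500,000 CD45.2 competitor cells went into C57BL/6 recipients irradiated with 2 × 540 rads. Five donors per group, five recipients each. Lineage chimerism was tracked in PB every 4 weeks for ≥16 weeks.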

C57BL/6 mice = experiment: 5FU survival assay; assay type: in vivo, mouse; details: for increase in median survival over controls / median survival: 100 mg/kg IP 12 h before each 5FU; for survival in serial 5FU assay: 10-day intervals
Method in brief: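 Female C57BL/6 mice, 8–10 weeks old, got 150 mg/kg 5FU IP once every 7 or 10 days. Test compound was given IP at 50 or 100 mg/kg at 30 minutes, 12 hours and/or 24 hours before each 5FU dose. Mice were monitored daily.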

[2] = Human PK study, first-in-human Phase I, single IV infusion; assay type: in vivo
Method in brief: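 Healthy volunteers got a single IV infusion (6–192 mg/m2), with blood sampled predose and at multiple later times. Plasma was spiked with D3-labelled internal standard and protein-precipitated with acetonitrile, then quantified by validated LC-MS/MS. Calibration was 0.5 to 1,000 ng/mL, weighted (1/x2) linear, LLOQ 0.5 ng/mL. PK parameters were derived by noncompartmental and compartmental methods.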

BM progenitors = experiment: Single dose 5FU hematologic recovery and methylcellulose colony formation assay; assay type: in vivo, mouse
[3] = Human safety and tolerability assessment, Phase I healthy volunteers; assay type: in vivo
Method in brief: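 Single-centre, double-blind, randomised, placebo-controlled (3:1) single-dose IV study in healthy adults aged 18–60, BMI 18–32 kg/m2, ≥50 kg. Doses were 6, 12, 24, 48, 96 or 192 mg/m2. Subjects stayed in clinic Day −1 to Day 5 and returned Days 7, 10 and 14. Monitoring covered AEs, clinical laboratory tests, vital signs, 12-lead ECG and physical examination. Toxicity was graded by CTCAE v4.0.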

[4] = ref not given; cited from earlier work
[5] = Terminal half-lives of SCLC standard of care chemotherapy agents; assay type: in vivo; details: 4 half-lives
[6] = tested on: RB-expressing human cell lines; details: vast majority of RB-expressing human cell lines; cited from earlier work
[7] = single agent, 6 weeks after doxycycline removal
[8] = after G1T28 treatment, single IP 50 or 100 mg/kg
[9] = G1T28 12 hours before single 5FU, 4 weeks after 5FU
[10] = 4 rounds of 5FU at 3-week intervals
[11] = human, plasma, intravenous, 192 mg/m2

O=c1[nH]cc(F)c(=O)[nH]1 [5FU, 5-fluorouracil, reference compound]
plasma t1/2 [1]: 0.167 to 0.333 h | average number of HSC divisions (BM HSCs; [7]): 5.3 ± 0.5 divisions | proliferation index (PI) (BM HSCs; [7]): 41.3 ± 5.4

CN1CCN(c2ccc(Nc3ncc4cc5n(c4n3)C3(CCCCC3)CNC5=O)nc2)CC1 [G1T28, trilaciclib]
reduction in S/G2/M cell frequency of total BM cells (human BM HSPCs): 45% | duration of reduction in EdU incorporation in HSCs before recovery (murine HSPCs; [8]): up to 36 hours | time of minimum EdU incorporation and S/G2/M cell frequency in HSCs (murine HSPCs; [8]): 12 h | EdU incorporation (S-phase cells) in all hematopoietic cell types (murine HSPCs; single IP dose, 12 hours after treatment): dose-dependent reduction in EdU incorporation | average number of HSC divisions (BM HSCs; [9]): 4.6 ± 0.4 divisions | proliferation index (PI) (BM HSCs; [9]): 25.2 ± 4.7 | average number of HSC divisions (BM HSCs; [7]): 2.4 ± 1.0 divisions | proliferation index (PI) (BM HSCs; [7]): 6.2 ± 2.6 | long-term reconstitution of PB lineages by donor HSCs, primary transplantation (HSCs; [10]): enhanced reconstitution of all lineages | reconstitution in secondary recipients (HSCs; secondary transplantation 32 weeks after initial transplantation): significantly greater overall reconstitution | increase in median survival over controls (C57BL/6 mice; 5FU at 7-day intervals): 55% | median survival (C57BL/6 mice; 5FU at 7-day intervals): 28 days | increase in median survival over controls (C57BL/6 mice; 5FU at 10-day intervals): 125% | median survival (C57BL/6 mice; 5FU at 10-day intervals): 63 days | survival protection (C57BL/6 mice; 10-day assay, G1T28 30 minutes before each 5FU): Marked protection | survival protection over treatment at −30 min alone (C57BL/6 mice; 10-day assay, G1T28 given twice, −24 h and −30 min): no additional protection | end of fast α-phase of elimination ([2]; after end of infusion): approximately 4 h | end of β-phase of elimination ([2]; after end of infusion): approximately 36 h | half-life ([2]; human, plasma, intravenous): 5.32 to 9.28 h | Cmax [2, 11]: 1700 ng/mL | half-life [2, 11]: 12.9 to 14.7 h | Tmax ([2]; human, plasma, iv): 0.25 to 0.47 h | contribution of the terminal phase to the effective half-life ([2]; in vivo): 15-20% | colony-forming cells surviving (BM progenitors; 1 and 2 days after 5FU treatment): increased the number of colony-forming cells | PB count recovery (BM progenitors; G1T28 30 minutes before single 5FU): significantly accelerated the PB count recovery | clinical laboratory testing, vital signs, ECG, physical examination, body weight ([3]; all treatment groups): no clinically relevant changes | most frequently reported TEAEs ([3]; single IV infusion): headache and nausea | severe or life-threatening TEAEs ([3]; single IV infusion): No TEAEs of severe or life-threatening intensity were reported | tolerability ([3]; single IV infusion, all test doses): well tolerated | peripheral blood cell counts ([3]; single dose, up to 14 days after infusion): did not significantly alter

N.N.O=C([O-])C1(C(=O)[O-])CCC1.[Pt+2] [carboplatin]
terminal half-life [4]: 6 h

COc1cc([C@@H]2c3cc4c(cc3[C@@H](O[C@@H]3O[C@@H]5CO[C@@H](C)O[C@H]5[C@H](O)[C@H]3O)[C@H]3COC(=O)[C@H]23)OCO4)cc(OC)c1O [etoposide]
terminal half-life [4]: 7.5 h | fraction cleared during a 32-hour G1 arrest [5]: approximately 94%

CC(=O)c1c(C)c2cnc(Nc3ccc(N4CCNCC4)cn3)nc2n(C2CCCC2)c1=O [palbociclib, reference compound]
EC50 [6]: > 2 µM | survival in serial 5FU assay (C57BL/6 mice): survival benefit

CN(C)C(=O)c1cc2cnc(Nc3ccc(N4CCNCC4)cn3)nc2n1C1CCCC1 [ribociclib, reference compound]
survival in serial 5FU assay (C57BL/6 mice): survival benefit

B1: pegfilgrastim (protein, chains of the INN, looked up)
chain: TPLGPASSLPQSFLLKCLEQVRKIQGDGAALQEKLCATYKLCHPEELVLLGHSLGIPWAPLSSCPSQALQLAGCLSQLHSGLFLYQGLLQALEGISPELGPTLDTLQLDVADFATTIWQQMEELGMAPALQPTQGAMPAFASAFQRRAGGVLVASHLQSFLEVSYRVLRHLAQP
modifications: PEG
long-term HSC function, combined use of pegfilgrastim with G1T28 (HSCs; [10]): abolished the HSC protective effect of G1T28 | long-term reconstitution of PB lineages by donor HSCs, primary transplantation (HSCs; [10]): did not benefit long-term HSC function | survival in serial 5FU assay (C57BL/6 mice): survival benefit
